Data: ChEMBL document CHEMBL1152431, “p-Guanidinoethyl calixarene and parent phenol derivatives exhibiting antibacterial activities. Synthesis and biological evaluation” (Bioorg Med Chem, 2009)
Activity calls are given as the source filed them. The calls are words filed in the database; no cut-off is given here.

Tests used:
[1] = system: MRC5; test: Cytotoxicity against human MRC5 cells after 48 hrs; format: cell-based; settings: MRC5, 48 h
Method in brief: (§1)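 MRC-5 human embryonic lung fibroblasts were grown in MEM with 10% heat-inactivated FBS and no antibiotics at 37 °C, 5% CO2, and seeded at 10^4 cells/well. After 48 h, drugs were applied at 256 to 1 µg/mL for 24, 48 or 168 h. Viability was read by MTT, or by LDH release for some compounds, as percent of untreated control. IC50 was given as a range; 8 wells per dose, 3 independent experiments.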

[2] = Selectivity index, ratio of IC50 for human MRC5 cells after 24 hrs to MIC for Pseudomonas aeruginosa ATCC 27853; format: functional
Method in brief: (§2)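 SI computed as the MRC-5 IC50 after 24 h of drug exposure divided by the broth microdilution MIC for the named reference strain.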

[3] = Selectivity index, ratio of IC50 for human MRC5 cells after 24 hrs to MIC for Escherichia coli ATCC 25922; format: functional; method in brief: as §2
[4] = system: Staphylococcus aureus; test: Antibacterial activity against Staphylococcus aureus ATCC 25923 after 18 to 24 hrs by broth microdilution method; format: functional
Method in brief: (§3)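 CLSI broth microdilution in Mueller-Hinton broth, with a final inoculum of 1 × 10^5 CFU/mL in U-bottom microplates. Isolate purity was checked at each test by colony morphology and Gram stain. Drug dilutions were added and plates incubated 18–24 h at 35 °C. Growth was read as absorbance at 540 nm to give the MIC.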

[5] = Selectivity index, ratio of IC50 for human MRC5 cells after 24 hrs to MIC for Enterococcus faecalis ATCC 29212; format: functional; method in brief: as §2
[6] = system: Escherichia coli; test: Antibacterial activity against Escherichia coli ATCC 25922 after 18 to 24 hrs by broth microdilution method; format: functional; method in brief: as §3
[7] = system: Pseudomonas aeruginosa; test: Antibacterial activity against Pseudomonas aeruginosa ATCC 27853 after 18 to 24 hrs by broth microdilution method; format: functional; method in brief: as §3
[8] = system: Enterococcus faecalis; test: Antibacterial activity against Enterococcus faecalis ATCC 29212 after 18 to 24 hrs by broth microdilution method; format: functional; method in brief: as §3
[9] = system: Staphylococcus aureus; test: Antibacterial activity against Staphylococcus aureus ATCC 29213 after 18 to 24 hrs by broth microdilution method; format: functional; method in brief: as §3
[10] = Selectivity index, ratio of IC50 for human MRC5 cells after 24 hrs to MIC for Staphylococcus aureus ATCC 29213; format: functional; method in brief: as §2
[11] = system: MRC5; test: Cytotoxicity against human MRC5 cells after 168 hrs; format: cell-based; settings: MRC5, 168 h; method in brief: as §1
[12] = system: MRC5; test: Cytotoxicity against human MRC5 cells after 24 hrs; format: cell-based; settings: MRC5, 24 h; method in brief: as §1
[13] = Selectivity index, ratio of IC50 for human MRC5 cells after 24 hrs to MIC for Staphylococcus aureus ATCC 25923; format: functional; method in brief: as §2
[14] = system: Escherichia coli; test: Antibacterial activity against Escherichia coli ATCC 25922 upto 256 ug/mL after 18 to 24 hrs by broth microdilution method; format: functional, organism-based; method in brief: as §3
[15] = system: Pseudomonas aeruginosa; test: Antibacterial activity against Pseudomonas aeruginosa ATCC 27853 upto 256 ug/mL after 18 to 24 hrs by broth microdilution method; format: functional, organism-based; method in brief: as §3
[16] = system: Enterococcus faecalis; test: Antibacterial activity against Enterococcus faecalis ATCC 29212 upto 256 ug/mL after 18 to 24 hrs by broth microdilution method; format: functional, organism-based; method in brief: as §3
[17] = system: Staphylococcus aureus; test: Antibacterial activity against Staphylococcus aureus ATCC 29213 upto 256 ug/mL after 18 to 24 hrs by broth microdilution method; format: functional, organism-based; method in brief: as §3
[18] = system: Staphylococcus aureus; test: Antibacterial activity against Staphylococcus aureus ATCC 25923 upto 256 ug/mL after 18 to 24 hrs by broth microdilution method; format: functional, organism-based; method in brief: as §3

Row | Compound | IC50 [1] [µg/mL] | Selectivity Index [2] | Selectivity Index [3] | MIC [4] [µg/mL] | Selectivity Index [5] | MIC [6] [µg/mL] | MIC [7] [µg/mL] | MIC [8] [µg/mL] | MIC [9] [µg/mL] | Selectivity Index [10] | IC50 [11] [µg/mL] | IC50 [12] [µg/mL] | Selectivity Index [13] | Activity [14] | Activity [15] | Activity [16] | Activity [17] | Activity [18]
1 | N=C(N)NCCCCCCCCCCNC(=N)N.O=C(O)C(F)(F)F [SYNTHALIN A] | 8 | 1 | 2 | 64 | 0.5 | 64 | 128 | 256 | 16 | 8 | < 1 | 128 | 2 |  |  |  |  | 
2 | Cc1ccc(-c2ccc(COc3c4cc(CCNC(=N)N)cc3Cc3cc(CCNC(=N)N)cc(c3O)Cc3cc(CCNC(=N)N)cc(c3OCc3ccc(-c5ccc(C)cn5)nc3)Cc3cc(CCNC(=N)N)cc(c3O)C4)cn2)nc1.O=C(O)C(F)(F)F | > 128 | >4 | >4 | 8 | >16 | 32 | 32 | 8 | 8 | >16 |  | > 128 | >16 |  |  |  |  | 
3 | Cc1cccc(-c2cccc(COc3ccc(CCNC(=N)N)cc3)n2)n1.O=C(O)C(F)(F)F | 16 | 0.25 | 0.25 | 16 | 0.5 | 128 | 128 | 64 | 8 | 4 | 2 | 32 | 2 |  |  |  |  | 
4 | N=C(N)NCCc1cc2c(O)c(c1)Cc1cc(CCNC(=N)N)cc(c1O)Cc1cc(CCNC(=N)N)cc(c1O)Cc1cc(CCNC(=N)N)cc(c1O)C2.O=C(O)C(F)(F)F | > 256 | >8 | >64 | 8 | >8 | 4 | 32 | 32 | 8 | >32 | 128 | > 256 | >32 |  |  |  |  | 
5 | Cc1cccc(-c2cccc(COc3c4cc(CCNC(=N)N)cc3Cc3cc(CCNC(=N)N)cc(c3O)Cc3cc(CCNC(=N)N)cc(c3OCc3cccc(-c5cccc(C)n5)n3)Cc3cc(CCNC(=N)N)cc(c3O)C4)n2)n1.O=C(O)C(F)(F)F | 16 | 1 | 1 | 16 | 1 | 16 | 16 | 16 | 16 | 1 | 16 | 16 | 1 |  |  |  |  | 
6 | Cc1csc(-c2nc(COc3c4cc(CCNC(=N)N)cc3Cc3cc(CCNC(=N)N)cc(c3O)Cc3cc(CCNC(=N)N)cc(c3OCc3csc(-c5nc(C)cs5)n3)Cc3cc(CCNC(=N)N)cc(c3O)C4)cs2)n1.O=C(O)C(F)(F)F | 16 | 1 | 1 | 8 | 2 | 16 | 16 | 8 | 16 | 1 | 16 | 16 | 2 |  |  |  |  | 
7 | O=C([O-])C(F)(F)F.[Na+] |  |  |  |  |  |  |  |  |  |  |  |  |  | inactive | inactive | inactive | inactive | inactive
8 | Cc1csc(-c2nc(COc3ccc(CCNC(=N)N)cc3)cs2)n1.O=C(O)C(F)(F)F | 32 | 0.5 | 1 | 16 | 1 | 64 | 128 | 64 | 8 | 8 | 8 | 64 | 4 |  |  |  |  | 
9 | N=C(N)NCCc1ccc(O)cc1.O=C(O)C(F)(F)F | > 256 |  | >0.5 | 512 |  | 512 | > 512 | > 512 | 512 | >0.5 | 32 | > 256 | >0.5 |  |  |  |  | 
10 | N=C(N)c1ccc(OCCCCCCOc2ccc(C(=N)N)cc2)cc1.O=C(O)C(F)(F)F | 16 | 1 | 4 | 4 | 16 | 8 | 32 | 2 | < 1 | 32 | 4 | 32 | 8 |  |  |  |  | 
11 | Cc1ccc(-c2ccc(COc3ccc(CCNC(=N)N)cc3)cn2)nc1.O=C(O)C(F)(F)F | > 128 | >1 | >16 | 8 | >2 | 8 | 128 | 64 | 4 | >32 |  | > 128 | >16 |  |  |  |  | 
